Results taken from ChEMBL document CHEMBL3421563, “Potent Irreversible Inhibitors of LasR Quorum Sensing in Pseudomonas aeruginosa” (ACS Med Chem Lett, 2015).
pEC50, pIC50: −log10 of the molar value. The source made the active and inactive calls. The rule behind the calls is not given here.

Key:
[1] = Antagonist activity at Pseudomonas aeruginosa LasR expressed in Escherichia coli BL21 DE3 after 4 to 6 hrs by GFP reporter gene assay
How it was run: (§1)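 GFP-based LasR antagonist bioassay. IC50 is the mean of triplicate runs, range as 95% confidence interval. Percent inhibition of GFP is measured at 100 μM relative to Br-HSL positive control, which is set at 100% inhibition.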

[2] = target: T1, Transcriptional activator protein LasR (Pseudomonas aeruginosa (strain ATCC 15692 / PAO1 / 1C / PRS 101 / LMG12228)) (UniProt P25084); assay: Antagonist activity at Pseudomonas aeruginosa LasR expressed in Escherichia coli BL21 DE3 at 100 uM after 4 to 6 hrs by GFP reporter gene assay relative to Br-HSL; how it was run: as §1
T1 sequence (whole entry): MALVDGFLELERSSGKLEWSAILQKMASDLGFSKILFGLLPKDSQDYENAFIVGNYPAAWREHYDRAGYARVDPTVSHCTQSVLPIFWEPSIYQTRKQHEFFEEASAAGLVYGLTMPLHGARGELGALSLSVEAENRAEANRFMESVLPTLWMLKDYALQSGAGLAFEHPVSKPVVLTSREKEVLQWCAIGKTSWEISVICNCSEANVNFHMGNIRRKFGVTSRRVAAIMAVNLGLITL

Pseudomonas aeruginosa [3] = assay: Effect on growth of Pseudomonas aeruginosa up to 200 uM; format: organism-based; details: in vivo
How it was run: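 Bacterial growth is monitored by OD600 at concentrations up to 200 μM.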

[4] = target: T1, Transcriptional activator protein LasR (Pseudomonas aeruginosa (strain ATCC 15692 / PAO1 / 1C / PRS 101 / LMG12228)); assay: Irreversible antagonist activity at Pseudomonas aeruginosa LasR expressed in Escherichia coli BL21 DE3 at 10 to 50 uM after 4 to 6 hrs by GFP reporter gene assay in presence of LasR agonist 3-oxo-C12HSL
How it was run: (§2)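 Competition format of the GFP LasR bioassay: antagonist held at a fixed concentration while a dose-response curve of native agonist 3-oxo-C12 HSL is run; the maximal activation and the curve are compared.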

[5] = target: T2, Transcriptional activator protein LasR (Pseudomonas aeruginosa (strain ATCC 15692 / PAO1 / 1C / PRS 101 / LMG12228), UniProt P25084); assay: Agonist activity at Pseudomonas aeruginosa LasR expressed in Escherichia coli BL21 DE3 after 4 to 6 hrs by GFP reporter gene assay
T2 sequence (P25084 whole entry): T1 sequence (whole entry)

[6] = target: T1, Transcriptional activator protein LasR (Pseudomonas aeruginosa (strain ATCC 15692 / PAO1 / 1C / PRS 101 / LMG12228)); assay: Antagonist activity at LasR in Pseudomonas aeruginosa PA14 assessed as inhibition of static biofilm thickness grown in rich media after 36 hrs by SYTO-9 nucleic acid staining-based confocal microscopic analysis
How it was run: (§3)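 PA14 biofilms grown 36 h in Luria broth, stained with SYTO-9 and imaged by confocal fluorescence microscopy. Biomass and thickness are computed from the images. Images are taken in duplicate and imaging is repeated three times.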

[7] = target: T1, Transcriptional activator protein LasR (Pseudomonas aeruginosa (strain ATCC 15692 / PAO1 / 1C / PRS 101 / LMG12228)); assay: Antagonist activity at LasR in Pseudomonas aeruginosa PA14 assessed as inhibition of overall static biofilm biomass grown in rich media after 36 hrs SYTO-9 nucleic acid staining-based confocal microscopic analysis; how it was run: as §3
[8] = target: T1, Transcriptional activator protein LasR (Pseudomonas aeruginosa (strain ATCC 15692 / PAO1 / 1C / PRS 101 / LMG12228)); assay: Antagonist activity at LasR in Pseudomonas aeruginosa PA14 assessed as inhibition of static biofilm formation after 48 hrs by crystal violet staining
How it was run: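 Static PA14 cultures; 48 h biofilms quantified by crystal violet staining, absorbance at 550 nm.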

[9] = target: T1, Transcriptional activator protein LasR (Pseudomonas aeruginosa (strain ATCC 15692 / PAO1 / 1C / PRS 101 / LMG12228)); assay: Antagonist activity at LasR in Pseudomonas aeruginosa PA14 assessed as inhibition of static biofilm thickness grown in rich media at 12.5 to 25 uM after 36 hrs SYTO-9 nucleic acid staining-based confocal microscopic analysis
[10] = target: T1, Transcriptional activator protein LasR (Pseudomonas aeruginosa (strain ATCC 15692 / PAO1 / 1C / PRS 101 / LMG12228)); assay: Antagonist activity at LasR in Pseudomonas aeruginosa PAO1 assessed as decrease in pyocyanin level in extracted and acidified cell-free supernatants after 12 hrs
How it was run: (§4)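 Cell-free culture supernatants undergo a pyocyanin-selective extraction and acidification, then absorbance is read at 520 nm.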

[11] = target: T1, Transcriptional activator protein LasR (Pseudomonas aeruginosa (strain ATCC 15692 / PAO1 / 1C / PRS 101 / LMG12228)); assay: Antagonist activity at LasR in Pseudomonas aeruginosa PA14 assessed as decrease in pyocyanin level in extracted and acidified cell-free supernatants after 12 hrs; how it was run: as §4
Pseudomonas aeruginosa [12] = assay: Effect on growth of Pseudomonas aeruginosa PAO1 at 12.5 to 25 uM; format: organism-based; details: in vivo
How it was run: (§5)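 Growth of PAO1 and PA14 in the pyocyanin cultures is followed by cell density at A600.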

[13] = target: T1, Transcriptional activator protein LasR (Pseudomonas aeruginosa (strain ATCC 15692 / PAO1 / 1C / PRS 101 / LMG12228)); assay: Antagonist activity at LasR in Pseudomonas aeruginosa PAO1 assessed as decrease in pyocyanin level in cell-free supernatants after 12 hrs
How it was run: (§6)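 Cell-free supernatants from PAO1 or PA14 cultures. Pyocyanin is read directly as absorbance at 695 nm, in triplicate. Cell density is read at A600 in parallel.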

[14] = target: T1, Transcriptional activator protein LasR (Pseudomonas aeruginosa (strain ATCC 15692 / PAO1 / 1C / PRS 101 / LMG12228)); assay: Antagonist activity at LasR in Pseudomonas aeruginosa PA14 assessed as inhibition of static biofilm biomass grown in rich media at 12.5 to 25 uM after 36 hrs SYTO-9 nucleic acid staining-based confocal microscopic analysis
[15] = target: T1, Transcriptional activator protein LasR (Pseudomonas aeruginosa (strain ATCC 15692 / PAO1 / 1C / PRS 101 / LMG12228)); assay: Antagonist activity at LasR in Pseudomonas aeruginosa PA14 assessed as inhibition of overall static biofilm morphology grown in rich media at 12.5 to 25 uM after 36 hrs SYTO-9 nucleic acid staining-based confocal microscopic analysis
Pseudomonas aeruginosa [16] = assay: Effect on growth of Pseudomonas aeruginosa PA14 at 12.5 to 25 uM; how it was run: as §5
[17] = target: T1, Transcriptional activator protein LasR (Pseudomonas aeruginosa (strain ATCC 15692 / PAO1 / 1C / PRS 101 / LMG12228)); assay: Antagonist activity at LasR in Pseudomonas aeruginosa PA14 assessed as decrease in pyocyanin level in cell-free supernatants after 12 hrs; how it was run: as §6
[18] = target: T1, Transcriptional activator protein LasR (Pseudomonas aeruginosa (strain ATCC 15692 / PAO1 / 1C / PRS 101 / LMG12228)); assay: Irreversible antagonist activity at Pseudomonas aeruginosa LasR expressed in Escherichia coli BL21 DE3 at 10 to 100 uM after 4 to 6 hrs by GFP reporter gene assay in presence of LasR agonist 3-oxo-C12HSL; how it was run: as §2
[19] = target: T2, Transcriptional activator protein LasR; assay: Agonist activity at Pseudomonas aeruginosa LasR
[20] = target: T1, Transcriptional activator protein LasR (Pseudomonas aeruginosa (strain ATCC 15692 / PAO1 / 1C / PRS 101 / LMG12228)); assay: Non-competitive antagonist activity at Pseudomonas aeruginosa LasR expressed in Escherichia coli BL21 DE3 at 40 to 80 uM after 4 to 6 hrs by GFP reporter gene assay in presence of LasR agonist 3-oxo-C12HSL; how it was run: as §2

pIC50 [1]	inhibition [2]	SMILES	also measured
4.06	56%	O=C(Cc1cc(Br)cc(Br)c1OC(=O)CN1C(=O)C=CC1=O)Nc1ccccc1[N+](=O)[O-]	–
< 3.70	26%	O=C(CCCN=C=S)Oc1c(Br)cc(Br)cc1CNC(=O)c1ccccc1[N+](=O)[O-]	Activity (Pseudomonas aeruginosa [3]): Non-toxic
5.44	98%	O=C(Cc1cc(Br)cc(Br)c1OC(=O)CCN1C(=O)C=CC1=O)Nc1ccccc1[N+](=O)[O-]	inhibition [4]: Active
< 4.00	–	O=C(CCCN1C(=O)CCC1=O)Oc1c(Br)cc(Br)cc1CNC(=O)c1ccccc1[N+](=O)[O-]	pEC50 [5]: 6.92
5.82	101%	O=C(CCCN1C(=O)C=CC1=O)Oc1c(Br)cc(Br)cc1CNC(=O)c1ccccc1[N+](=O)[O-]	inhibition [6]: Dose-dependent effect; inhibition [7]: Dose-dependent effect; inhibition [8]: Dose-dependent effect; inhibition [9]: Active; inhibition [10]: Dose-dependent effect; inhibition [11]: Dose-dependent effect; Activity (Pseudomonas aeruginosa [12]): Non-toxic; inhibition [13]: Dose-dependent effect; inhibition [14]: Active; inhibition [15]: Active; Activity (Pseudomonas aeruginosa [16]): Non-toxic; inhibition [17]: Dose-dependent effect; inhibition [18]: Active
4.28	32%	O=C(CCN1C(=O)C=CC1=O)Oc1c(Br)cc(Br)cc1CNC(=O)c1ccccc1[N+](=O)[O-]	–
4.11	30%	O=C(Cc1cc(Br)cc(Br)c1OC(=O)CCCN1C(=O)C=CC1=O)Nc1ccccc1[N+](=O)[O-]	–

Second part, the compound before the results:

SMILES	pIC50 [1]	inhibition [2]	also measured
O=C(CCl)NCC(=O)Oc1c(Br)cc(Br)cc1CC(=O)Nc1ccccc1[N+](=O)[O-]	4.13	91%	–
O=C(CCl)NCCC(=O)Oc1c(Br)cc(Br)cc1CC(=O)Nc1ccccc1[N+](=O)[O-]	4.00	79%	–
O=C(Cc1cc(Br)cc(Br)c1OC(=O)CCN1C(=O)CCC1=O)Nc1ccccc1[N+](=O)[O-]	< 4.00	–	pEC50 [5]: 8.44
O=C(Cc1cc(Br)cc(Br)c1OC(=O)CCCN=C=S)Nc1ccccc1[N+](=O)[O-]	3.83	69%	Activity (Pseudomonas aeruginosa [3]): Non-toxic
O=C(Cc1ccc(Br)cc1)N[C@H]1CCOC1=O	4.79	–	–
O=C(Oc1c(Br)cc(Br)cc1CNC(=O)c1ccccc1[N+](=O)[O-])c1ccccc1Cl	–	–	pEC50 [19]: 7.55
O=C(Cc1cc(Br)cc(Br)c1OCCCN=C=S)Nc1ccccc1[N+](=O)[O-]	< 3.70	55%	Activity (Pseudomonas aeruginosa [3]): Non-toxic
O=C(Cc1cc(Br)cc(Br)c1OCCCCN=C=S)Nc1ccccc1[N+](=O)[O-]	3.84	61%	Activity (Pseudomonas aeruginosa [3]): Non-toxic; inhibition [20]: Active
